The nature of data set [1]: Antioxidant activity against 12-O-tetradecanoylphorbol-13-acetate-stimulated superoxide radical generation in human neutrophils assessed as chemiluminescence unit per 10^6 cells at 10 uM. The data set is classed as functional, Neutrophil. Details: unit not given here. In outline: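 Human neutrophils (2.5×10^6 cells/mL) were loaded with luminol (40 µM) and stimulated with TPA (1 µM) for 7 min. Chemiluminescence was recorded, with compounds at 10 µM. Controls were stimulated cells given vehicle. Data are mean ± SEM.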

A short description of data set [2]: Antioxidant activity in cytochalasin B and fMLP-stimulated human neutrophils assessed as inhibition of p-nitrophenol-induced elastase activity at 10 uM.
Data set [3] has as its system Neutrophil. The experiment in a line: (§1) Antioxidant activity against hypoxanthine / xanthine oxidase system-stimulated superoxide radical generation in human neutrophils. The data set is classed as functional, cell-based.
Data set [4] is described as follows: Cytotoxicity against human neutrophils at 10 uM by MTT assay. It is filed as cell-based. The following applies: neutrophil. (Tetrazolium dyes change colour on reduction, which living cells bring about.)
Data set [5] concerns the target T1, Polyunsaturated fatty acid 5-lipoxygenase (Homo sapiens) (UniProt P09917).
T1 sequence (whole entry): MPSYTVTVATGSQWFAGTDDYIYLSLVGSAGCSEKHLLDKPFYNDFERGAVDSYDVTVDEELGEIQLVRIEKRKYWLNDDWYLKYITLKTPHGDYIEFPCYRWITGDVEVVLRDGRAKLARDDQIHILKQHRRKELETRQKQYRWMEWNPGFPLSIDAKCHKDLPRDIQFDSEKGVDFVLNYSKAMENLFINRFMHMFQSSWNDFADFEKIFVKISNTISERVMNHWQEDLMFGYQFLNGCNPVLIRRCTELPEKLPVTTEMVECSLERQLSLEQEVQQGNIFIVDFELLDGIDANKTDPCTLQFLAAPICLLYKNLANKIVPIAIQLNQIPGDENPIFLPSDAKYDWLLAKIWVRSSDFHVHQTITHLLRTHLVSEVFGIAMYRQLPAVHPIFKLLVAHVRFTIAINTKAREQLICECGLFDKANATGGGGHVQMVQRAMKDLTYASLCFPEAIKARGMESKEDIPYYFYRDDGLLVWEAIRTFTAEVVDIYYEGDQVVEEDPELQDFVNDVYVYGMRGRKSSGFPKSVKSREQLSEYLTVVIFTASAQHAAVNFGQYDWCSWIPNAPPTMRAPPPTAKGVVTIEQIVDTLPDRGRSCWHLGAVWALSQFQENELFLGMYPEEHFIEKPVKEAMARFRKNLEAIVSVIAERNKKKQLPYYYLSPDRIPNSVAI
The experiment in a line: Inhibition of 5LO-mediated LTB4 production in calcium ionophore A23187-stimulated human neutrophils at 10 uM by RIA.

The test system of data set [6] is RAW264.7. The experiment in a line: Antiinflammatory activity against LPS-stimulated mouse RAW264.7 cells assessed as nitrite accumulation after 20 hrs by fluorimetry. The data set is classed as functional, cell-based. The following applies: RAW264.7, 20 h. In outline: (§2)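 Mouse RAW 264.7 cells (2×10^6/mL) in DMEM plus 10% FBS were stimulated for 20 h with E. coli LPS (1 µg/mL), with compound or 1% v/v methanol vehicle. Nitrite in 10 µL supernatant was read fluorometrically after 10 min in the dark with 2,3-diaminonaphthalene (0.05 mg/mL in 0.62 M HCl). Single-point tests used 10 µM, given as mean ± SEM (n = 9-12). IC50s carry 95% confidence limits.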

Data set [7] concerns RAW264.7. The experiment in a line: Antiinflammatory activity against LPS-stimulated mouse RAW264.7 cells assessed as nitrite accumulation at 10 uM after 20 hrs by fluorimetry relative to control. The data set is classed as functional. In outline: as §2
Data set [8] relates to RAW264.7. The data set is described as follows: Antiinflammatory activity against LPS-stimulated mouse RAW264.7 cells assessed as PGE2 accumulation at 10 uM after 20 hrs by RIA relative to control. It is filed as functional. The method in brief: (§3)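 RAW 264.7 mouse macrophages (2×10^6/mL) in DMEM with 10% foetal bovine serum were stimulated with E. coli LPS (1 µg/mL) for 20 h alongside compound or vehicle (methanol, 1% v/v). Supernatant PGE2 was measured by radioimmunoassay. Single-point tests used 10 µM, reported as mean ± SEM (n = 9-12) against vehicle-treated stimulated cells. IC50 values carry 95% confidence limits.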

The subject of data set [9] is RAW264.7. The experiment in a line: Antiinflammatory activity against LPS-stimulated mouse RAW264.7 cells assessed as PGE2 accumulation after 20 hrs by RIA. It is filed as functional, cell-based. The note with it: RAW264.7, 20 h. In outline:
as §3

Data set [10] deals with T2, Polyunsaturated fatty acid 5-lipoxygenase (Homo sapiens, UniProt P09917).
T2 sequence (P09917 whole entry): T1 sequence (whole entry)
The experiment in a line: (§4) Inhibition of 5LO-mediated LTB4 production in human neutrophils by RIA.

Data set [11] concerns the target T1, Polyunsaturated fatty acid 5-lipoxygenase (Homo sapiens). Described as §4.
The subject of data set [12] is Neutrophil. The data set is described as follows: (§5) Antioxidant activity against 12-O-tetradecanoylphorbol-13-acetate-stimulated superoxide radical generation in human neutrophils. It is filed as functional, cell-based.
A short description of data set [13]: as §5. It is filed as functional, cell-based. The following applies: Neutrophil.
Data set [14] can be described thus: as §1. The note with it: Neutrophil. It is filed as functional, cell-based.

SMILES strings stand for the structures. Calls of active or inactive are those of the source. No cut-off for these calls is given here. Bounds are passed on as bounds.

As for `CC(=O)Oc1ccc(/C=C2\CCn3c2nc2ccccc2c3=O)cc1`, the Activity was 2636.4 in [1]; 19.2 nmol/mL in [2]; “Non-toxic” in [4]; 59.8 ng/mL in data set [5]; 151.2 ng/mL in the data set on RAW264.7 [7]; 9.9 ng/mL with RAW264.7 [8]. In the data set with Neutrophil [3], the result was inactive. The IC50 (usually the concentration at which inhibition is half-maximal) in the data set with RAW264.7 [6] stood at 1800 nM.
As to `O=c1c2ccccc2nc2n1CC/C2=C\c1ccccc1`, the Activity in [1] is 2960.4; in [2], 19.1 nmol/mL; in data set [4], “Non-toxic”; in data set [5], 61.6 ng/mL; in the data set with RAW264.7 [7], 337.1 ng/mL; with RAW264.7 [8], 4.8 ng/mL. For the same compound, the outcome with Neutrophil [3] was inactive. Also, the IC50 in the data set on RAW264.7 [6] was over 10000 nM.
As to `COc1cc(/C=C2\CCn3c2nc2ccccc2c3=O)cc(OC)c1`, the Activity in [1] is 4150.7; in data set [2] it was 16.8 nmol/mL; in data set [4] it was “Non-toxic”; in [5], 58.4 ng/mL; with RAW264.7 [7], 437.2 ng/mL; in the data set on RAW264.7 [8], 14.8 ng/mL. Also, the IC50 in the data set with RAW264.7 [9] and in the data set on RAW264.7 [6] was over 10000 nM in each case. The outcome with Neutrophil [3] was inactive.
Regarding `CC(=N)NCc1cccc(CN)c1` [1400W], the results for the IC50 in the data set with RAW264.7 [9] and in the data set on RAW264.7 [6] were over 10000 nM and 300 nM, respectively. Moreover, the Activity in the data set on RAW264.7 [7] turned out to be 11.6 ng/mL.
On to `COc1cc(/C=C2\CCn3c2nc2ccccc2c3=O)cc(OC)c1OC(C)=O`, for which the Activity in [1] is 2486.9; in [2], 18.6 nmol/mL; in [4], “Non-toxic”; in data set [5] it was 13.5 ng/mL; in the data set with RAW264.7 [7], 143.4 ng/mL; in data set [11] it was “Dose-dependent effect”. In addition, the Activity in the data set with RAW264.7 [8] was 6.7 ng/mL. The IC50 was 200 nM in the data set on RAW264.7 [9], 4200 nM in the data set on RAW264.7 [6] and 600 nM in [10]. Moreover, the result in the data set with Neutrophil [3] was inactive.
Take `CS(=O)(=O)Nc1ccc([N+](=O)[O-])cc1OC1CCCCC1` [NS-398]: the IC50 with RAW264.7 [9] is 2.1 nM; with RAW264.7 [6] it was over 10000 nM. The Activity in the data set on RAW264.7 [8] was found to be 3.7 ng/mL.
On to `O=c1c2ccccc2nc2n1CC/C2=C\c1ccc(O)cc1`, for which the Activity is 3269.2 in data set [1]; 16.9 nmol/mL in data set [2]; “Non-toxic” in data set [4]; 55.9 ng/mL in [5]; 429.8 ng/mL in the data set with RAW264.7 [7]; 15.4 ng/mL with RAW264.7 [8]. Further, the IC50 in the data set on RAW264.7 [9] and with RAW264.7 [6] was over 10000 nM throughout. The outcome with Neutrophil [3] was inactive.
`CCn1c(=O)ccc2cc(COc3cc(F)cc(C4(OC)CCOCC4)c3)ccc21`: the Activity in data set [5] was found to be 4.5 ng/mL.
In the case of `COc1cc(/C=C2\CCn3c2nc2ccccc2c3=O)cc(OC)c1O` [ISAINDIGOTONE], the Activity was 570.6 in [1]; “Dose-dependent effect” in the data set with Neutrophil [12]; 19.3 nmol/mL in [2]; “Non-toxic” in data set [4]; 4.2 ng/mL in data set [5]; 459.3 ng/mL in the data set on RAW264.7 [7]. In addition, the figures for the Activity entry (in [11]; with RAW264.7 [8]) were “Dose-dependent effect” and 20.3 ng/mL, respectively. In addition, the IC50 was 41.8 nM in data set [13]; over 10000 nM with RAW264.7 [9]; 42.2 nM in [14]; over 10000 nM with RAW264.7 [6]; 40 nM in data set [10].
Take `O=c1c2ccccc2nc2n1CC/C2=C\c1ccc(C(F)(F)F)cc1`: the Activity is 4101.1 in data set [1]; 19.3 nmol/mL in data set [2]; “Non-toxic” in [4]; 57.9 ng/mL in data set [5]; 448 ng/mL with RAW264.7 [7]; 15.6 ng/mL in the data set on RAW264.7 [8]. For the same compound, the concentration for half-maximal inhibition (IC50) in the data set with RAW264.7 [9] and in the data set with RAW264.7 [6] was over 10000 nM throughout. For the same compound, in the data set on Neutrophil [3], the result was inactive.
For the compound `O=c1c2ccccc2nc2n1CC/C2=C\c1ccc(F)cc1`, the Activity is 3221.7 in data set [1]; 19.7 nmol/mL in data set [2]; “Non-toxic” in [4]; 58.9 ng/mL in data set [5]; 438 ng/mL in the data set on RAW264.7 [7]; 5.7 ng/mL in the data set with RAW264.7 [8]. The IC50 was 80 nM with RAW264.7 [9] and over 10000 nM in the data set on RAW264.7 [6]. In the data set on Neutrophil [3], the outcome was inactive.
